Results: ChEMBL document CHEMBL4229371, “Discovery of [1,2,4]triazolo[3,4-b][1,3,4]thiadiazole derivatives as novel, potent and selective c-Met kinase inhibitors: Synthesis, SAR study, and biological activity” (Eur J Med Chem, 2018)

Columns and labels:
[1] = target: T1, Hepatocyte growth factor receptor (Homo sapiens, UniProt P08581); test: Inhibition of GST-tagged human c-MET preincubated for 20 mins followed by [33P]-ATP addition and measured after 2 hrs by Hot-Spot kinase assay
[2] = test system: MKN-45; test: Antiproliferative activity against human MKN45 cells at 5 uM after 72 hrs by Cell Titer-Glo assay; assay type: functional
Procedure, shortened: (§1)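 Cell Titer-Glo viability assay. Exponentially growing cells were plated at 4000 per well in RPMI-1640 with 10% FPS and incubated 12 h at 37 °C in 5% CO2. Compound was then added at the indicated final concentrations and cells were held 72 h at 37 °C in 5% CO2. CTG reagent was applied for 10 min at room temperature. Inhibition % = (1 − Vsample/Vvehicle control) × 100.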

[3] = test system: SNU-5; test: Antiproliferative activity against human SNU5 cells at 5 uM after 72 hrs by Cell Titer-Glo assay; assay type: functional; procedure, shortened: as §1
[4] = test system: EBC-1; test: Antiproliferative activity against human EBC1 cells at 5 uM after 72 hrs by Cell Titer-Glo assay; assay type: functional; procedure, shortened: as §1
[5] = test system: EBC-1; test: Antiproliferative activity against human EBC1 cells at 1 uM after 72 hrs by Cell Titer-Glo assay; assay type: functional; procedure, shortened: as §1
[6] = test system: MKN-45; test: Antiproliferative activity against human MKN45 cells at 1 uM after 72 hrs by Cell Titer-Glo assay; assay type: functional; procedure, shortened: as §1
[7] = test system: EBC-1; test: Antiproliferative activity against human EBC1 cells after 72 hrs by Cell Titer-Glo assay; assay type: functional, cell-based; settings: EBC-1, 72 h; procedure, shortened: as §1
[8] = target: Tyrosine-protein kinase receptor UFO (Homo sapiens) (UniProt P30530); test: Inhibition of GST-tagged human AXL at 5 uM preincubated for 20 mins followed by [33P]-ATP addition measured after 2 hrs by Hot-Spot kinase assay
Procedure, shortened: (§2)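 Radiometric filter-binding assay with 5 nM human GST-tagged kinase and substrate. Buffer was 20 mM Hepes pH 7.5, 10 mM MgCl2, 1 mM EGTA, 0.02% Brij35, 0.02 mg/mL BSA, 0.1 mM Na3VO4, 2 mM DTT and 1% DMSO. Compound in DMSO was preincubated with kinase for 20 min at room temperature. 33P-ATP was then added and the reaction ran 2 h at room temperature. IC50 values came from curve fitting.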

[9] = target: T1, Hepatocyte growth factor receptor; test: Inhibition of HGF-induced c-MET phosphorylation at Tyr1234/1235 in human MKN45 cells after 1 hr by Western blot analysis; assay type: cell-based
Procedure, shortened: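 MKN45 cells were plated at 2x10^4 per well in RPMI-1640 with 10% FPS and treated with a range of doses for 1 h. Lysis was in ice-cold RIPA with protease inhibitors. Lysate holding 30 µg protein (BCA) was run on SDS-PAGE and blotted to PVDF. Membranes were blocked in 5% skim milk, given primary antibody overnight at 4 °C, then HRP secondary for 1 h at room temperature, and read by ECL.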

[10] = target: BDNF/NT-3 growth factors receptor (Homo sapiens) (UniProt Q16620); test: Inhibition of GST-tagged human TRKB at 5 uM preincubated for 20 mins followed by [33P]-ATP addition measured after 2 hrs by Hot-Spot kinase assay; procedure, shortened: as §2
[11] = target: Platelet-derived growth factor receptor alpha (Homo sapiens) (UniProt P16234); test: Inhibition of GST-tagged human PDGFRalpha at 5 uM preincubated for 20 mins followed by [33P]-ATP addition measured after 2 hrs by Hot-Spot kinase assay; procedure, shortened: as §2
[12] = target: Tyrosine-protein kinase ABL1 (Homo sapiens) (UniProt P00519); test: Inhibition of GST-tagged human ABL1 at 5 uM preincubated for 20 mins followed by [33P]-ATP addition measured after 2 hrs by Hot-Spot kinase assay; procedure, shortened: as §2
[13] = target: Vascular endothelial growth factor receptor 1 (Homo sapiens) (UniProt P17948); test: Inhibition of GST-tagged human FLT1 at 5 uM preincubated for 20 mins followed by [33P]-ATP addition measured after 2 hrs by Hot-Spot kinase assay; procedure, shortened: as §2
[14] = target: T2, Receptor-type tyrosine-protein kinase FLT3 (Homo sapiens, UniProt P36888); test: Inhibition of GST-tagged human FLT3 preincubated for 20 mins followed by [33P]-ATP addition measured after 2 hrs by Hot-Spot kinase assay; procedure, shortened: as §2
T2 sequence (P36888 whole entry): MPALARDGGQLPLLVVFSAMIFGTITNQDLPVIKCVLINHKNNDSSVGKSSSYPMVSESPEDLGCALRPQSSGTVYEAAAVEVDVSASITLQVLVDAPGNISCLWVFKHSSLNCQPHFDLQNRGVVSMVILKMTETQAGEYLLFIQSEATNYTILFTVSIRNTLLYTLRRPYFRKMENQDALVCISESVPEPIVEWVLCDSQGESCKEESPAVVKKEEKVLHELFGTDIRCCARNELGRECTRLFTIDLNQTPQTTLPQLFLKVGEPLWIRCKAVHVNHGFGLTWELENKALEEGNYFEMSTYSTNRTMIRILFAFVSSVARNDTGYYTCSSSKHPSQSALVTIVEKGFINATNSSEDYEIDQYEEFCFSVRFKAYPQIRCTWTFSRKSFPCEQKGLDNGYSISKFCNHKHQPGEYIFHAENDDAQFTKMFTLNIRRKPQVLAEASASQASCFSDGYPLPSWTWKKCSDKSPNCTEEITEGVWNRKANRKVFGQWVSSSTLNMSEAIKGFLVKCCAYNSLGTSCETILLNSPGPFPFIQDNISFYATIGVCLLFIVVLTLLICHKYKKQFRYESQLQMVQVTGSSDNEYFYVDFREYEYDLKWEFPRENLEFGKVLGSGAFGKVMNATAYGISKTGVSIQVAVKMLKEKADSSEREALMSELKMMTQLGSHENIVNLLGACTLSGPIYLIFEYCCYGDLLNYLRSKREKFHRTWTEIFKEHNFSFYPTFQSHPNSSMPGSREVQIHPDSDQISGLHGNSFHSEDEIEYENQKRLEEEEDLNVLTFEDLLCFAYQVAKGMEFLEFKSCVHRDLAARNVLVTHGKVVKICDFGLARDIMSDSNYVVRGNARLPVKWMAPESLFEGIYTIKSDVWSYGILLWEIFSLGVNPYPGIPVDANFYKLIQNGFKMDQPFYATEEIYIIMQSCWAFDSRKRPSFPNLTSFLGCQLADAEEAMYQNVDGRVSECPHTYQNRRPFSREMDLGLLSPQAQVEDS

[15] = target: Proto-oncogene tyrosine-protein kinase receptor Ret (Homo sapiens) (UniProt P07949); test: Inhibition of GST-tagged human RET at 5 uM preincubated for 20 mins followed by [33P]-ATP addition measured after 2 hrs by Hot-Spot kinase assay; procedure, shortened: as §2
[16] = target: ALK tyrosine kinase receptor (Homo sapiens) (UniProt Q9UM73); test: Inhibition of GST-tagged human ALK at 5 uM preincubated for 20 mins followed by [33P]-ATP addition measured after 2 hrs by Hot-Spot kinase assay; procedure, shortened: as §2
[17] = target: Angiopoietin-1 receptor (Homo sapiens) (UniProt Q02763); test: Inhibition of GST-tagged human TIE2 at 5 uM preincubated for 20 mins followed by [33P]-ATP addition measured after 2 hrs by Hot-Spot kinase assay; procedure, shortened: as §2
[18] = target: Receptor-type tyrosine-protein kinase FLT3 (Homo sapiens) (UniProt P36888); test: Inhibition of GST-tagged human FLT3 at 5 uM preincubated for 20 mins followed by [33P]-ATP addition measured after 2 hrs by Hot-Spot kinase assay; procedure, shortened: as §2
[19] = target: Tyrosine-protein kinase Lck (Homo sapiens) (UniProt P06239); test: Inhibition of GST-tagged human LCK at 5 uM preincubated for 20 mins followed by [33P]-ATP addition measured after 2 hrs by Hot-Spot kinase assay; procedure, shortened: as §2
[20] = target: Vascular endothelial growth factor receptor 2 (Homo sapiens) (UniProt P35968); test: Inhibition of GST-tagged human KDR at 5 uM preincubated for 20 mins followed by [33P]-ATP addition measured after 2 hrs by Hot-Spot kinase assay; procedure, shortened: as §2
[21] = target: Mast/stem cell growth factor receptor Kit (Homo sapiens) (UniProt P10721); test: Inhibition of GST-tagged human c-KIT at 5 uM preincubated for 20 mins followed by [33P]-ATP addition measured after 2 hrs by Hot-Spot kinase assay; procedure, shortened: as §2

T1 sequence (P08581 whole entry): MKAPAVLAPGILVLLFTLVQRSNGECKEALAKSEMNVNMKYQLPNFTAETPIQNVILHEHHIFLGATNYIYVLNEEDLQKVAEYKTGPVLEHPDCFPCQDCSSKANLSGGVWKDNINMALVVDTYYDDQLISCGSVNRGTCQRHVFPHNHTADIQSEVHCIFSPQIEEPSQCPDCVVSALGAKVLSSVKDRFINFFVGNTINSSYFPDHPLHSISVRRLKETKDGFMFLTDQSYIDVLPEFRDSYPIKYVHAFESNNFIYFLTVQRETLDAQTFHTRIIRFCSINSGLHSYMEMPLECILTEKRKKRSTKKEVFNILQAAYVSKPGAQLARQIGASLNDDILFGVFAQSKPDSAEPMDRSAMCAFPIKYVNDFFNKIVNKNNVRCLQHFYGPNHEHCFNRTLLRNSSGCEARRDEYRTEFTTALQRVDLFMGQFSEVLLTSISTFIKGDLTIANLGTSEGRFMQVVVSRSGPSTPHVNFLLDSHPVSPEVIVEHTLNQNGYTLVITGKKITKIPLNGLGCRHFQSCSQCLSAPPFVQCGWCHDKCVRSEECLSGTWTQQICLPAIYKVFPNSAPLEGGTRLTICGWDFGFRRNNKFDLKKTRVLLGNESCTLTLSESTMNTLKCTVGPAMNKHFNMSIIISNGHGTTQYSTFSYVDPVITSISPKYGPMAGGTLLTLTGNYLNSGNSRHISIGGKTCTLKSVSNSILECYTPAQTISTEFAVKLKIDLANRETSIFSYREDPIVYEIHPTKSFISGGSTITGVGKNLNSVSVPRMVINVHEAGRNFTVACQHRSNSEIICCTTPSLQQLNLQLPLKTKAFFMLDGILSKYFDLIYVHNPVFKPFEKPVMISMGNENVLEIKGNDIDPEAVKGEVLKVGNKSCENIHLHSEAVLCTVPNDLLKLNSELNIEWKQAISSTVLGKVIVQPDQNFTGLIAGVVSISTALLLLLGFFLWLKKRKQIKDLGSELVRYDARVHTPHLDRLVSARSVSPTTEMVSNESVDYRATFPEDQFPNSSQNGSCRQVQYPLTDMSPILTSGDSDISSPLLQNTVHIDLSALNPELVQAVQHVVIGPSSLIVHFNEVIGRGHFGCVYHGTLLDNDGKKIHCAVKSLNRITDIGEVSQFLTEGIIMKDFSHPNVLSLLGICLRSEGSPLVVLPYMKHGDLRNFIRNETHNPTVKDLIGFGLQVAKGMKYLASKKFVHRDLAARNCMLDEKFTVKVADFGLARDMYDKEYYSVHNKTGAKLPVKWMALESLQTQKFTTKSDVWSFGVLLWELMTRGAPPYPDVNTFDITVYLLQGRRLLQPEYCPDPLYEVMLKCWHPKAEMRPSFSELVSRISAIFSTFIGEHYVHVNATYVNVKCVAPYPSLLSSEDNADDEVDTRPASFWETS
Chain of Proto-oncogene tyrosine-protein kinase receptor Ret (Homo sapiens) (P07949 whole entry): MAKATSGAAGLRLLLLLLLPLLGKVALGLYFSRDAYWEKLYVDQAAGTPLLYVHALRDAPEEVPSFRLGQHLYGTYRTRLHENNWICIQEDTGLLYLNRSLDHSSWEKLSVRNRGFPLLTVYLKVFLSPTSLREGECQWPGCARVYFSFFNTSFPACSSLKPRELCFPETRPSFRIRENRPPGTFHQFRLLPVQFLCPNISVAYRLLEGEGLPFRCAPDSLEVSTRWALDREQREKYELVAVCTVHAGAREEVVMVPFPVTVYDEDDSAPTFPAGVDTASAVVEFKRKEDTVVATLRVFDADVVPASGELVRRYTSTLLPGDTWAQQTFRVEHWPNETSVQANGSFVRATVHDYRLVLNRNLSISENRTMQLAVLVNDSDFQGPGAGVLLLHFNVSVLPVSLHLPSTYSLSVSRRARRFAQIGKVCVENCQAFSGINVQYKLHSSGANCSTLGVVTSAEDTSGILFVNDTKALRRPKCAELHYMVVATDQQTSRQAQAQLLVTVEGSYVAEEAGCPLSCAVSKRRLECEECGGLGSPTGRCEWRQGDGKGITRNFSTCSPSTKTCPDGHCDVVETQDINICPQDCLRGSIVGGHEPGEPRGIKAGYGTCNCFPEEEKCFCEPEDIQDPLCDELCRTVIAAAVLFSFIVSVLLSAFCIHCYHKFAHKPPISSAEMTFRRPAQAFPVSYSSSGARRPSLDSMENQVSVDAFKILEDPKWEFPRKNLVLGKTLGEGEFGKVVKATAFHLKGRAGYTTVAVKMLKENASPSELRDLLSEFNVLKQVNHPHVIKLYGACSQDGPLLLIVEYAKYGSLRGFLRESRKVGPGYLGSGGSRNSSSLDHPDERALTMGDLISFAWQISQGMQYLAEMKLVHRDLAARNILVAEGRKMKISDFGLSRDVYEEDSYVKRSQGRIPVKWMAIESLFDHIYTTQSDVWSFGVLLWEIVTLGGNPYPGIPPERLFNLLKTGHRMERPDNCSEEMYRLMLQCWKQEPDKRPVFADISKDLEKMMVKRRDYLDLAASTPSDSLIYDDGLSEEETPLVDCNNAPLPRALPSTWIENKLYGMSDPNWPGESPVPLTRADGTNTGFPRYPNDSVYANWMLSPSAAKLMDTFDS
Chain of Vascular endothelial growth factor receptor 2 (Homo sapiens) (P35968 whole entry): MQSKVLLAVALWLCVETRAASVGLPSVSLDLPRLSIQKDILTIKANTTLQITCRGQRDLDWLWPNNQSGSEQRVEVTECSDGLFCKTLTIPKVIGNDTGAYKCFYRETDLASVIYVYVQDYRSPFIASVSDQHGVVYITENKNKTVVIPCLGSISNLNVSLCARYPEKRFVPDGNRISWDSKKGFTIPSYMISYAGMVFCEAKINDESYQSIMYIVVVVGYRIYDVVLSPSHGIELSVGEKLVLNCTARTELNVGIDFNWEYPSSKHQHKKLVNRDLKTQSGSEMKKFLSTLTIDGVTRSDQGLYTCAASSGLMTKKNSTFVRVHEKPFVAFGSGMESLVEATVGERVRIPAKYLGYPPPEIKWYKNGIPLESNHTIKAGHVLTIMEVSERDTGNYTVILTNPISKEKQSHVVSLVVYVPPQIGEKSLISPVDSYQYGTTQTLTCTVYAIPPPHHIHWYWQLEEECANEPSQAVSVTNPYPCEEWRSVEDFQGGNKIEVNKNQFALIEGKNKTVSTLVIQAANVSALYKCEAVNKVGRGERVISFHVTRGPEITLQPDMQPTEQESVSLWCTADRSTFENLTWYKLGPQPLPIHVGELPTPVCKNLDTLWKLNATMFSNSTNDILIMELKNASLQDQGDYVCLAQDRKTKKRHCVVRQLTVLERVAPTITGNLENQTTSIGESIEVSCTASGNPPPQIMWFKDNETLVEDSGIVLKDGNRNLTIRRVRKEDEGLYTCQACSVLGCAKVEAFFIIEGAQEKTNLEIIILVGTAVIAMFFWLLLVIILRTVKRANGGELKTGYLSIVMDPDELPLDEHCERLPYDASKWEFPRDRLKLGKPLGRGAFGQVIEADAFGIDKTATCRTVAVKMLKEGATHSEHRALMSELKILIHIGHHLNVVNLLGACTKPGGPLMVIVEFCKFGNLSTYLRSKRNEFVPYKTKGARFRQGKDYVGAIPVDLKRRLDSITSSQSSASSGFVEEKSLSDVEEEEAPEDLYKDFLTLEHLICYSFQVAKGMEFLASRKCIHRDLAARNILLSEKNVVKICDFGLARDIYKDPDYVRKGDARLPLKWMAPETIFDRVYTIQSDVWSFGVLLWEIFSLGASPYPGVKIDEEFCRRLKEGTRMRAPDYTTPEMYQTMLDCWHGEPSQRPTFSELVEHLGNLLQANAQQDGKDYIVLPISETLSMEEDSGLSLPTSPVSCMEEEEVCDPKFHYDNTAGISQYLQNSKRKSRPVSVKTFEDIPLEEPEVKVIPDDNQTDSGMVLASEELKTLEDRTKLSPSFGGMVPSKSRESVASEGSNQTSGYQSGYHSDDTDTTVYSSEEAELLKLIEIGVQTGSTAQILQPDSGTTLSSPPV
Chain of BDNF/NT-3 growth factors receptor (Homo sapiens) (Q16620 32-822 limits assumed): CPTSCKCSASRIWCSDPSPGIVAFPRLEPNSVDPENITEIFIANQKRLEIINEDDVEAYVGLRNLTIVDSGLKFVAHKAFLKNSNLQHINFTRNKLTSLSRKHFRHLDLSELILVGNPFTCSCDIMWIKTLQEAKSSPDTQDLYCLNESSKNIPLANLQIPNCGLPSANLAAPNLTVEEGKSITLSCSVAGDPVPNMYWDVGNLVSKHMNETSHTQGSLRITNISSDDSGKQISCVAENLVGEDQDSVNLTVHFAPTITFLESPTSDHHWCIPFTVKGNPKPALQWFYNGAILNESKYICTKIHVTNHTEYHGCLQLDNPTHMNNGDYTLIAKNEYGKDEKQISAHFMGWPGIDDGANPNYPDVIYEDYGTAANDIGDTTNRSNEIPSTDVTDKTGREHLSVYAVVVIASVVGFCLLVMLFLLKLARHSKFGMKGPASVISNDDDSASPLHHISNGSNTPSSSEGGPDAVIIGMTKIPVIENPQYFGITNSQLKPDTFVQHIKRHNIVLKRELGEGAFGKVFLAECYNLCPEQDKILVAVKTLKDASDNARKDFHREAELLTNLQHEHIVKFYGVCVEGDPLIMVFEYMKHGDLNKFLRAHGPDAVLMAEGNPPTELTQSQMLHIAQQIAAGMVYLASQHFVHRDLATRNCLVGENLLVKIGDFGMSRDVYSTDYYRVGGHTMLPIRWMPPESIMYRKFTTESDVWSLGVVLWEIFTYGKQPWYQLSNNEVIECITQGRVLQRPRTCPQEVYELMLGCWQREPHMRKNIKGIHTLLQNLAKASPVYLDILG

Row | IC50 [1] | Structure (SMILES) | Activity [2] | Activity [3] | Activity [4] | Activity [5] | Activity [6] | IC50 [7] | also measured
1 | > 10 µM | CNC(=O)COc1ccc(Cc2nnc3sc(-c4cnn(C)c4)nn23)cc1 | – | – | – | – | – | – | –
2 | – | COc1ccc2c(OCc3nnc4sc(-c5ccn(C6CCCC6)c5)nn34)ccnc2c1 | 47.6% | 42% | 72.1% | 41.3% | – | – | –
3 | > 10 µM | CN(C)C(=O)COc1ccc(Cc2nnc3sc(-c4cnn(C)c4)nn23)cc1 | – | – | – | – | – | – | –
4 | > 10 µM | Cn1cc(-c2nn3c(Cc4ccc(OCCN5CCOCC5)cc4)nnc3s2)cn1 | – | – | – | – | – | – | –
5 | – | COc1ccc2[nH]c(-c3nn4c(COc5ccnc6cc(OC)ccc56)nnc4s3)cc2c1 | 61.2% | 60% | 84% | 82.2% | 75.3% | 85.6 nM | –
6 | – | COc1ccc2c(OCc3nnc4sc(-c5cccn5C)nn34)ccnc2c1 | 28.1% | 14.5% | 86.3% | 7.4% | – | – | –
7 | – | COc1ccc2c(OCc3nnc4sc(-c5ccncc5)nn34)ccnc2c1 | 73% | 65.7% | 83.7% | 91.6% | 73.8% | 289 nM | –
8 | – | COc1ccc(-c2nn3c(COc4ccnc5cc(OC)ccc45)nnc3s2)cc1 | 72% | 74.5% | 85.2% | 89.1% | 76.4% | 161 nM | –
9 | – | COc1ccc2c(OCc3nnc4sc(-c5ccc(F)cc5)nn34)ccnc2c1 | 71% | 65.8% | 83.1% | 89.4% | 68.5% | 187 nM | –
10 | – | COc1ccc2c(OCc3nnc4sc(-c5cccc(F)c5)nn34)ccnc2c1 | 71.3% | 66.3% | 81.4% | 86.7% | 13.2% | 504 nM | –
11 | – | COc1cccc(-c2nn3c(COc4ccnc5cc(OC)ccc45)nnc3s2)c1 | 66.6% | 65.7% | 85.4% | 91.5% | 37.8% | 472 nM | –
12 | – | COc1ccc2c(OCc3nnc4sc(-c5cc(F)c(F)c(F)c5)nn34)ccnc2c1 | 29.8% | 44.7% | 84.5% | 89.3% | – | 403 nM | –
13 | 0.00202 µM | COc1ccc2c(OCc3nnc4sc(-c5cnn(C)c5)nn34)ccnc2c1 | 71.9% | 68.7% | 84.4% | 90.9% | 73.6% | 88 nM | inhibition [8]: 11.1%; inhibition [9]: Dose-dependent effect; inhibition [10]: 0.04%; inhibition [11]: -3.29%; inhibition [12]: 14.9%; inhibition [13]: 0.28%; IC50 [14]: 1370 nM; inhibition [15]: -0.73%; inhibition [16]: -1.59%; inhibition [17]: -7.71%; inhibition [18]: 69.7%; inhibition [19]: -0.81%; inhibition [20]: -3.93%; inhibition [21]: 10.9%
14 | – | COCCn1ccc(-c2nn3c(COc4ccnc5cc(OC)ccc45)nnc3s2)c1 | 73% | 46.1% | 78.6% | 89% | 71.1% | 327 nM | –
15 | > 10 µM | O=C(Oc1ccc(Cc2nnc3sc(-c4cc5ccccc5[nH]4)nn23)cc1)c1cc2ccccc2[nH]1 | – | – | – | – | – | – | –
16 | – | COc1ccc2c(OCc3nnc4sc(-c5cc6cc(F)ccc6[nH]5)nn34)ccnc2c1 | 47.7% | 54.4% | 42.3% | – | – | – | –
17 | – | C[C@@H](Oc1cc(-c2cnn(C3CCNCC3)c2)cnc1N)c1c(Cl)ccc(F)c1Cl [CRIZOTINIB] | 77.7% | 80% | 94.4% | 93.1% | 82.6% | 39 nM | –
18 | 0.0793 µM | COc1ccc(Cc2nnc3sc(-c4cc5ccccc5[nH]4)nn23)cc1 | 76.3% | 70.2% | 87.3% | 86.5% | 78.1% | 107 nM | –
19 | – | COc1ccc2c(OCc3nnc4sc(-c5cc6ccccc6n5C)nn34)ccnc2c1 | 74.1% | 67.7% | 87% | 91.6% | 60.8% | 313 nM | –
20 | > 10 µM | Cn1cc(C(=O)Oc2ccc(Cc3nnc4sc(-c5cnn(C)c5)nn34)cc2)cn1 | – | – | – | – | – | – | –
21 | – | COc1ccc2c(OCc3nnc4sc(-c5ccc[nH]5)nn34)ccnc2c1 | 76.8% | 72.4% | 83.7% | 80.5% | 79.3% | 149 nM | –
22 | – | COc1ccc2c(OCc3nnc4sc(-c5cc[nH]c5)nn34)ccnc2c1 | 70.5% | 71.5% | 85.9% | 90.6% | 71.1% | 353 nM | –
23 | – | COc1ccc2c(OCc3nnc4sc(-c5ccn(CC6CC6)c5)nn34)ccnc2c1 | 66.6% | 52.2% | 75.9% | 87.2% | 41.1% | 351 nM | –
